Only some compounds are listed: those with a hit (about 1.8% of all), similar ones and a draw of the others.
PERK inhibitor: inhibitors of human PERK kinase; Q9NZJ5; CHO PERK-DD fusion, SEAP luminescence translation reporter; inhibition, % at 5.6 µM; hit rate 0.17% among 220,000; AID 1416;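 active means inhibition above the mean inhibition of all tested compounds plus 3 SD, set separately per screening campaign, cut at about 2.9% in these data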;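 further: PERK kinase domain activated by AP20187 dimerizer at 100 nM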
STAT1 inh: STAT1 signaling inhibition; NIH 3T3 STAT1-luciferase reporter, IFN-gamma, luminescence; inhibition, % at 5.5 µM; hit rate 0.35% among 200,000; AID 920;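 active means inhibition above a set limit, the mean inhibition across all tested compounds plus 3 SD, cut at about 34% in these data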
STAT3 act-1: increases IL-6 driven STAT3 reporter signal | activation (% of control), % at 5.6 µM | hit rate 0.91% among 190,000 | U3A cells, IL-6 STAT3-luciferase reporter, luminescence; 100% = signal with IL-6 EC80 alone | AID 871;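 active means activation above the screen-wide mean of compound activation plus 3 SD, cut at about 130% in these data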
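Detection: reporter luminescence signal / Assay system: STAT1-lacking human U3A cells, STAT3 luciferase reporter / Incubation: compound pre-incubation 1 h before IL-6, then 6 h stimulation at 37 °C / Control set: IL-6-only high control / Read-out: % activation relative to IL-6 control / Probe or stimulus: Interleukin-6, 33 ng/mL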
STAT3 blocker: reduces IL-6 driven STAT3 reporter signal; U3A cells, IL-6 STAT3-luciferase reporter, luminescence; host cell line lacks STAT1; inhibition, % at 5.5 µM; hit rate 0.89% among 190,000; AID 862;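 active means inhibition above the mean inhibition across all screened compounds plus 3 SD, cut at about 44% in these data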
STAT3 act-2: confirmation of STAT3 signaling activators; shares compounds with STAT3 act-1; U3A STAT3-luciferase reporter, IL-6 potentiation, luminescence; U3A cells lack STAT1; 100 means same as IL-6 alone; potentiation (% of control), % at 5.7 µM; hit rate 64% among 1,200;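 active means percent activation of the STAT3 luciferase reporter above a set limit taken from the earlier primary screen, cut at about 130% in these data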
NFkB act STAT3ct: NF-kappaB activation in STAT3 activator counter-screen; activation (% of control), % at 5.7 µM; human cells, NF-kappaB reporter activation; AID 1309; shares compounds with STAT3 act-1; hit rate 11% among 1,200; in the data active means activation above about 120%;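 further: reporter induced by TNF-alpha stimulation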
STAT1 act: activates STAT1, counter-screen to STAT3 activators. shares compounds with STAT3 act-1. NIH 3T3 STAT1-luciferase reporter, IFN-gamma, luminescence. activation (% of control), % at 5.7 µM. hit rate 13% among 1,200. AID 1318;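 active means activation above the solvent-only control well mean plus 3 SD, set per screening run, cut at about 120% in these data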
Numbers stand for hits; - = inactive; . = no result shown.

SMILES | PERK inhibitor | STAT1 inh | STAT3 act-1 | STAT3 blocker | STAT3 act-2 | NFkB act STAT3ct | STAT1 act
COc1cc(C(C#N)N2CCCCC2)ccc1O (stereo not given) | - | - | - | - | . | . | .
CCOC(=O)C1=NN(c2ccc(OC)cc2)C(c2ccccc2)CC1=O (stereo not given) | - | - | - | - | . | . | .
CCCCn1c2ccccc2c2nnc(SCC(=O)NC3=NN=C(c4ccccc4)CS3)nc21 | - | - | 136 | - | - | - | -
CCOC(=O)c1ccc2nc(NC(C)=O)sc2c1 | - | - | - | - | . | . | .
CN(CCCNC(=O)c1cccn2c(=O)c3ccccc3nc12)Cc1ccccc1 | - | - | - | - | . | . | .
COc1ccc2[nH]c(-c3cccc(F)c3)cc(=O)c2c1 | - | - | 148.1 | - | - | 130.1 | 125.5
CCOc1cc(CNc2ccc3cn[nH]c3c2)ccc1OC | - | - | 174.8 | - | 160.7 | - | -
CC1=NN(c2ccccc2)C(=O)C1N=Nc1ccc(C)cc1 (stereo not given) | - | - | 136.4 | - | - | - | -
O=C(O)c1cccc(CSc2ncn[nH]2)c1 | - | . | . | . | . | . | .
Cc1cccc(C2c3[nH]c4ccccc4c3CCN2C(=O)c2cc(CC(C)C)nc(C)n2)n1 (stereo not given) | - | - | 153 | - | 151 | - | -
CC(C(=O)NC(C)(C)C)N(Cc1cccs1)C(=O)CCN1CCc2ccccc21 (stereo not given) | - | - | - | - | . | . | .
Cc1cc(C)c(S(=O)(=O)Nc2ccccc2C(=O)OCC(=O)NCc2ccccc2)c(C)c1 | - | - | - | - | . | . | .
O=C(NCCOc1ccccc1)c1ccccc1NC(=O)C1CCCO1 (stereo not given) | - | - | 140 | - | 138 | - | 131
O=C(NN=C1CCCCCCC1)c1ccc2ccccc2n1 | - | - | 154 | - | 140 | - | -
CS(=O)(=O)n1nc(-c2ccc(Cl)cc2)nc1N | - | - | - | - | . | . | .
Cc1nn(Cc2ccc(Cl)cc2)c(C)c1NC(=O)C(c1ccccc1)c1ccccc1 | - | - | - | - | . | . | .
O=C(c1ccc(S(=O)(=O)Nc2ccccc2)cc1)N1CCOCC1 | - | - | - | - | . | . | .
COc1cc(C(=O)N/N=C/C2CC=CCC2)cc(OC)c1OC (stereo not given) | - | - | 144.1 | - | - | - | -
S=C1NC2(CCCCCC2)N=C1c1ccccc1 | - | - | - | - | . | . | .
O=C(Nc1nc2ccccc2n1CCN1CCCC1)c1ccc(Cl)cc1 | - | - | 150 | - | 143 | - | 127
CN(C)S(=O)(=O)c1cccc(C(=O)N2CCc3ccccc32)c1 | - | - | 148 | - | - | - | -
CN1N=C(C(=O)N2CCc3c([nH]c4ccccc34)C2c2ccccc2Cl)CCC1=O (stereo not given) | - | - | 156 | - | 178 | 121 | 123
CC(=O)N1CCc2ccc(NC(=O)c3c(-c4c(Cl)cccc4Cl)noc3C)cc21 | - | . | . | . | . | . | .
COCCCn1c(=O)/c(=C\c2ccc(OC(F)F)c(OC)c2)s/c1=C(/C#N)C(=O)NCCOC | - | . | . | . | . | . | .
CC1CN(c2nc3ccccn3c(=O)c2/C=C(\C#N)C(=O)N2CCOCC2)CC(C)O1 (stereo not given) | - | . | . | . | . | . | .
SMILES | PERK inhibitor | STAT1 inh | STAT3 act-1 | STAT3 blocker | STAT3 act-2 | NFkB act STAT3ct | STAT1 act
Cc1c(NS(=O)(=O)c2cc(NC(=O)CCN3CCCC(C)C3)ccc2Cl)c(=O)n(-c2ccccc2)n1C (stereo not given) | - | - | - | - | . | . | .
O=C(CSc1ccc(-c2cccc([N+](=O)[O-])c2)nn1)N1CCCCC1 | - | - | - | - | . | . | .
CCOc1cc(N2CCOCC2)c(OCC)cc1NC(=O)COc1ncnc2ccccc12 | - | - | 151.2 | - | 154.4 | - | -
Cc1cccc(Nc2nnc(SC/C(O)=C(\C#N)c3nc4ccccc4[nH]3)s2)c1C | - | - | 147.7 | - | 144.7 | - | -
COCCNC(=O)CCC(=O)NNc1nc2ccccc2c2nc(-c3ccccc3)nn12 | - | - | - | - | . | . | .
Cc1ccc(-c2nn(-c3ccccc3)cc2C=C2C(=O)CC(C)(C)CC2=O)cc1 | - | - | - | - | . | . | .
CCOC(=O)c1cnn(-c2ncnc3sc(C)c(C)c23)c1N | - | - | 149 | - | 143 | - | -
Cn1c2ccc(Cl)cc2c2nc3ccccc3nc21 | - | - | 173 | - | 173 | - | 131
COc1ccccc1C(=O)NNC(=O)C(=O)NC(C)(C)C | - | - | 143 | - | 144 | - | -
CCC(C)Sc1nc2c([nH]c3ccccc32)c(=O)n1C (stereo not given) | - | - | 166 | - | - | - | -
O=[N+]([O-])c1ccccc1C1Nc2cccc3cccc(c23)N1 | - | - | 138 | - | - | 122 | -
Cn1c(O)c(N=NC(=O)c2cc(-c3cccs3)nc3ccccc23)c2ccccc21 | - | - | - | - | . | . | .
COC(=O)NNC(=O)c1ccccc1OC | - | - | 148 | - | 166 | - | -
CCOC(=O)C1=NN(c2ccccc2)C(c2ccccc2)CC1=O (stereo not given) | - | - | 138 | - | - | - | -
O=C(O)CCS(=O)(=O)c1ccccc1Cl | - | - | - | - | . | . | .
Cn1nnnc1SCc1nc2scc(-c3ccccc3)c2c(=O)[nH]1 | - | . | . | . | . | . | .
CCOC(=O)Cc1nnc(NC(=O)C(CC)Sc2nnc3c4ccccc4n(C)c3n2)s1 (stereo not given) | - | - | 136.8 | - | 158.3 | - | -
N#Cc1sc2nc(-c3ccccc3)cc(C(F)(F)F)c2c1N | - | - | 148 | - | 155 | - | -
O=C(Nc1ccccc1O)c1ccc(Cl)cc1 | - | - | 152 | - | 141 | - | -
CCOC(=O)c1ccccc1Nc1cn(C(C)=O)c2ccccc12 | - | - | 149.4 | - | 156.0 | - | -
O=c1cc(-c2ccccc2)[nH]c2ccc(F)cc12 | - | - | - | - | . | . | .
O=C(/C(N=Nc1cccc(C(F)(F)F)c1)=C(/O)c1cccs1)C(F)(F)F | - | . | . | . | . | . | .
COc1ccc(CC(=O)c2ccc(OC)c(OC)c2)cc1 | - | - | - | - | . | . | .
CN(C)c1ccc(Nc2nc(-c3cccnc3)cs2)cc1 | - | - | - | - | . | . | .
O=[N+]([O-])c1ccc(O)c(C2=NNC(c3ccccc3F)C2)c1 (stereo not given) | - | . | . | . | . | . | .
CCN(Cc1ccccc1)Cc1nnnn1Cc1ccccc1 | - | - | - | - | . | . | .
COc1cccc(-c2cc(=O)c3cc(NC(=O)c4ccc(N(C)C)cc4)ccc3[nH]2)c1 | - | - | 138.9 | - | - | 160.9 | -
Cc1cc2cc3c(cc2nc1SCC(=O)Nc1nc(C)c(C)s1)OCO3 | - | - | 169 | - | 133 | - | -
